Compounds with a hit are over-represented: about 2.3% of the library has one in this group of screens.
TRPC4 inh: inhibitors of mouse TRPC4 channel; B-score at 10 µM; hit rate 0.39% among 300,000; AID 2247; HEK293 TRPC4beta/mu-opioid, DAMGO-evoked Fluo4 calcium flux; stronger effect = lower value;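 active = B-score over 3 SD under the library average, no early fluorescence shift, positive overall ratio signal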
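Assay system: TRPC4beta/mu-opioid receptor HEK293 cell line; compound dosing: single concentration per test compound; detection: Fluo4 Ca2+ flux fluorescence; evaluation: per-well B score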
TRPC6 activator: activates the mouse TRPC6 cation channel; HEK293-TRPC6 membrane potential dye fluorescence; stronger effect = higher value; B-score at 10 µM; hit rate 0.13% among 310,000; AID 2550;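 active = B-score of the integrated fluorescence ratio above library mean plus 3 SD, and starting fluorescence ratio within library mean plus 5 SD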;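 note: higher score means more depolarization so channel activation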
Target sequence (Q61143 whole entry, looked up): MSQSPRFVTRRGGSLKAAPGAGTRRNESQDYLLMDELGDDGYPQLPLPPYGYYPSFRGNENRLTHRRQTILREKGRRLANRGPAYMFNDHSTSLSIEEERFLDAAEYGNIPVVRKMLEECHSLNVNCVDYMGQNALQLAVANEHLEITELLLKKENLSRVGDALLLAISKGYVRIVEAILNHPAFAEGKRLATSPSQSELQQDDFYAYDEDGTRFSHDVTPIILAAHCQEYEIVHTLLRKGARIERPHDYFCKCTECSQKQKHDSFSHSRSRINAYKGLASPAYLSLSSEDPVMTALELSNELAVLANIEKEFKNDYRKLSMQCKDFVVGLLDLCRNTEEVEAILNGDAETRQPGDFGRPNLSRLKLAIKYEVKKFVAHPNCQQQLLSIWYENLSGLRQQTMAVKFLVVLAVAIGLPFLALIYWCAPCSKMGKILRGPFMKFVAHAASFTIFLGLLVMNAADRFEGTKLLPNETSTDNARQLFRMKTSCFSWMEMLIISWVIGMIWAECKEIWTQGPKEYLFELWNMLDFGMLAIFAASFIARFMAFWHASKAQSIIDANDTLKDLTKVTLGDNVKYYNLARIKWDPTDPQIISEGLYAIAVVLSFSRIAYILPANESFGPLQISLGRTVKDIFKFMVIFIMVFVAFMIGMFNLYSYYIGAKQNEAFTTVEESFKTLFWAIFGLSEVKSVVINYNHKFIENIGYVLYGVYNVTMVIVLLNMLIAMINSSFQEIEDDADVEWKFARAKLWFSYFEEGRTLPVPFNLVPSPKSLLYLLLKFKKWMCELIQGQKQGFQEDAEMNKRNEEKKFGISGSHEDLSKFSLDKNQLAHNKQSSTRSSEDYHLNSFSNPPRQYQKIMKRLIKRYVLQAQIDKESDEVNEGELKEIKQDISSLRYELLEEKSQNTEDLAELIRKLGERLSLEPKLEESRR
TRPC4 act: opens the mouse TRPC4 cation channel; Q9QUQ5; HEK293 TRPC4beta/mu-opioid, Fluo4 calcium fluorescence; stronger effect = higher value; B-score at 10 µM; hit rate 0.49% among 310,000; AID 2237;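 active = B-score above 5 SD of library B-scores, and initial fluorescence ratio not above library mean plus 5 SD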;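 note: positive B-score marks a calcium rise read as TRPC4 activation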
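Incubation: 45 min room-temperature Fluo4 loading, 110 s read / System: HEK293 cells stably co-expressing mouse TRPC4beta and mu-opioid receptor / Signal: Fluo4 fluorescence, kinetic / Control set: buffer (low) and maximal DAMGO (high) / Measure: integrated baseline-normalised fluorescence ratio, converted to per-well B score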
TRPC4 potent: allosterically enhances the mouse TRPC4 cation channel | AID 2227 | HEK293 TRPC4beta/mu-opioid, DAMGO EC20, Fluo-4 Ca2+ flux; stronger effect = higher value | Q9QUQ5 | hit rate 0.42% among 310,000 | B-score at 10 µM;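 active = B-score of calcium response area above 5 SD of library B-scores, with initial fluorescence ratio within 5 SD of library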;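 note: B-score of integrated fluorescence ratio over time as area under calcium response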
TRPC6 inh: mouse TRPC6 channel inhibition. HEK293-TRPC6, membrane potential dye, ACh-evoked depolarization; stronger effect = lower value. B-score at 10 µM. hit rate 1.1% among 310,000. AID 2553;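 active = B-score under library mean minus 3 SD, initial fluorescence not abnormally high, positive integrated signal ratio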;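 note: B-score derived from integrated fluorescence ratio over the kinetic read; more negative B-score means stronger inhibition of depolarization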
TRPC4 sel inh 2: second check of whether TRPC6 inhibitors also affect mouse TRPC4. hit rate 42% among 920. inhibition, % at 10 µM. HEK293 TRPC4/MOR, membrane potential dye fluorescence; channel activated by saturating DAMGO dose. shares compounds with TRPC6 inh;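 active = compounds whose fluorescence signal differed from control wells by over 3 SD, either direction, in both duplicate plates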
TRPC4 spec: mouse TRPC4 off-target activity of TRPC6 inhibitors. shares compounds with TRPC6 inh. HEK293 TRPC4/mu-opioid, membrane potential fluorescence. activity change, negative = inhibition, % at 10 µM. hit rate 61% among 920. AID 2777;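 active = rise or fall in signal beyond 3 SD of buffer-only wells in both replicate plates, either sign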;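 note: integrated kinetic ratio of fluorescence range over baseline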
HEK293 MPD ctr 2-1: parental HEK293 nonspecific activity of TRPC6 inhibitors, second screen. hit rate 31% among 920. signal change vs control, % at 10 µM. shares compounds with TRPC6 inh. parental HEK293 membrane potential dye fluorescence; maximal acetylcholine challenge after compound addition;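 active = membrane potential signal moving either way by over 3 SD of the maximum-effect control, in both duplicate plates, meaning non-specific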
HEK293 MPD ctr-1: counter-screen for TRPC6 inhibitors: effect in parental HEK293 cells | parental HEK293 membrane potential dye fluorescence | shares compounds with TRPC6 inh | hit rate 60% among 920 | membrane potential signal change, % at 10 µM;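 active = membrane potential signal shifting up or down by more than 3 SD of buffer-only wells, on both duplicate plates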
HEK293 MPD ctr-2: counter-screen for TRPC6 modulators: effect in parental HEK293 cells; membrane potential dye fluorescence; shares compounds with TRPC6 inh; membrane potential signal change, % at 10 µM; hit rate 51% among 2,400;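 active = membrane potential signal moves up or down beyond 5 SD from buffer-only wells, on both duplicate plates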
HEK293 MPD ctr 2-2: parental HEK293 nonspecific activity of TRPC6 modulators, second screen | shares compounds with TRPC6 inh | membrane potential dye fluorescence; after compound, maximal acetylcholine stimulation | hit rate 14% among 2,400 | AID 488926 | inhibition, % at 10 µM;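 active = membrane potential signal drops by more than 5 SD from the mean control signal, in both duplicate plates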;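 note: plate controls were acetylcholine ECmax control wells for no effect and buffer only wells for full effect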
TRPC4 ctr mod: mouse TRPC4 off-target activity of TRPC6 modulators. shares compounds with TRPC6 inh. HEK293 TRPC4/mu-opioid, membrane potential fluorescence. percent change from control (negative = decrease, positive = increase), % at 10 µM. hit rate 69% among 2,400. AID 488927;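 active = membrane potential signal moved up or down beyond 5 SD of buffer control wells, in both duplicate plates, actives on both sides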;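 note: plate controls were assay buffer wells for no effect and DAMGO maximal-effect wells for full effect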
TRPC4/MOR inh 2: second selectivity test of TRPC6 modulators against mouse TRPC4; shares compounds with TRPC6 inh; HEK293 TRPC4/mu-opioid, membrane potential dye fluorescence; stimulated with maximal-effect DAMGO; inhibition, % at 10 µM; hit rate 55% among 2,400; AID 488928;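 active = drop in membrane potential signal beyond 5 SD of the control wells in both duplicate plates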;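 note: TRPC4 counter screen for TRPC6 hits run under conditions tuned for TRPC6 not TRPC4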
TRPC6 block conf: mouse TRPC6 inhibitor confirmation | shares compounds with TRPC6 inh | HEK293-TRPC6, membrane potential dye, ACh-evoked depolarization | inhibition, % at 10 µM | hit rate 43% among 3,300 | AID 488960;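 active = fluorescence ratio falls more than 5 SD below the full-stimulation control mean, in both duplicate runs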;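 note: integrated fluorescence ratio of peak minus minimum over baseline after agonist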
TRPC6 act conf: confirmation of mouse TRPC6 activators. shares compounds with TRPC6 inh. HEK293-TRPC6 membrane potential dye fluorescence, FDSS. activation, % at 10 µM. hit rate 11% among 2,800. AID 488961;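 active = ratio signal rise beyond 5 SD above unstimulated control wells' mean, seen in both duplicate runs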;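 note: plate controls were buffer EC0 wells for no effect and acetylcholine ECmax response for full effect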
Starred values were filed as active, the others as inactive; i = inactive; . = no result shown.

SMILES | TRPC4 inh | TRPC6 activator | TRPC4 act | TRPC4 potent | TRPC6 inh | HEK293 MPD ctr-2 | HEK293 MPD ctr 2-2 | TRPC4 ctr mod | TRPC4/MOR inh 2 | TRPC6 block conf | TRPC6 act conf | others
CCN(CC)CC(=O)N1c2ccccc2Sc2ccc(Cl)cc21 | i | i | i | i | -8.2* | . | . | . | . | i | . | TRPC4 sel inh 2=i;TRPC4 spec=6.0%*;HEK293 MPD ctr 2-1=i;HEK293 MPD ctr-1=7.4%*
CCc1ccc(Nc2nc(C)cc(C)n2)cc1 | i | i | i | i | i | . | . | . | . | . | .
Cc1oc(-c2ccc(Cl)cc2)nc1CS(=O)CC(=O)NCCN1CCCCCC1 (configuration not stated) | i | i | i | i | i | . | . | . | . | . | .
CCCOc1ccccc1NS(=O)(=O)c1ccc2[nH]c(=O)[nH]c2c1 | i | i | i | i | i | . | . | . | . | . | .
CNC(=O)c1cc2c(=O)n3cccc(C)c3nc2n(C(C)C)c1=N | i | i | i | i | -12* | -209%* | 121%* | -40%* | 66%* | 82%* | i
CNC(=O)Cn1c(C)cc(=O)c2cccc(OC)c21 | i | i | i | i | -6.9* | -471%* | i | -70%* | 41%* | 40%* | i
CCc1ccc2c(c1)C1(NN=C(c3ccc(C)cc3)S1)C(=O)N2 (configuration not stated) | i | i | i | i | i | . | . | . | . | . | .
CN1CCCC(OC(=O)c2cc(F)c(F)c(F)c2F)C1 (configuration not stated) | i | i | i | i | i | . | . | . | . | . | .
N=c1c2c(n(Cc3ccccc3)c3c1CCC3)CCC2 | -6* | i | i | i | -7.6* | . | . | . | . | 65%* | i | TRPC4 sel inh 2=68%*;TRPC4 spec=-24%*;HEK293 MPD ctr 2-1=20%*;HEK293 MPD ctr-1=-394%*
Cc1ccc(Sc2ccc(CN3CCCC3)cc2[N+](=O)[O-])cc1 | i | i | i | i | i | . | . | . | . | . | .
CCOC(=O)c1c(NC(=O)CSc2nnc(C)s2)sc2c1CCN(C)C2 | i | i | i | i | -5.8* | -65%* | i | -16%* | i | i | i
C=CCn1c(=N)c(C#N)cc2c(=O)n3ccccc3nc21 | i | i | i | i | -8.7* | -278%* | i | -44%* | 38%* | i | i
CCOC(=O)C1(C)/C(=N/Nc2ccccc2OC)C(=O)C(=O)N1c1ccccc1 (configuration not stated) | i | i | i | i | -8.1* | -226%* | i | -40%* | 68%* | 44%* | i
COc1cccc(C(=O)N2CCN(Cc3ccccc3Br)CC2)c1 | i | i | i | i | i | . | . | . | . | . | .
COc1ccc(-c2cnc(NCc3cc4c(cc3[N+](=O)[O-])OCO4)n2C)cc1 | i | i | i | i | -5.6* | i | i | i | 44%* | i | i
COc1ccccc1C(=O)Nc1c(C(=O)N(CCN(C)C)Cc2ccco2)oc2ccccc12 | i | i | i | i | i | . | . | . | . | . | .
COCCCn1c(SCC(=O)NC2CCCC2)nnc1-c1cccs1 | i | i | i | i | i | . | . | . | . | . | .
CCNC(=O)NC1c2ccccc2CSc2ccccc21 (configuration not stated) | i | i | i | i | i | . | . | . | . | . | .
CC(=O)N1CCN(S(=O)(=O)c2cccc(C(=O)NCCc3ccc(Cl)cc3)c2)CC1 | i | i | i | i | i | . | . | . | . | . | .
Cc1ccc(CNc2ccc3c(c2)ncn3C(C)(C)C)cc1 | i | i | i | 21* | -6.8* | . | . | . | . | i | i | TRPC4 sel inh 2=52%*;TRPC4 spec=12%*;HEK293 MPD ctr 2-1=240%*;HEK293 MPD ctr-1=i
CN(C)CCOC(c1ccccc1)c1ccccc1 (tested in a mixture with another compound) | i | i | i | i | -5.2* | 154%* | i | 26%* | 34%* | 51%* | .
COc1ccc(CN2CCN(C(=O)Cn3ncn4cccc4c3=O)CC2)c(OC)c1OC | i | i | i | i | i | . | . | . | . | . | .
COc1cc(C(=O)OCC(=O)Nc2c(F)c(F)c(F)c(F)c2F)cc(OC)c1OC | i | i | i | i | -5.4* | i | i | i | i | i | i
Cc1ccc(C)c(NC(=O)CCc2nnc3ccc(N4CCCC4)nn23)c1 | i | i | i | i | i | . | . | . | . | . | .
CCn1c(CCc2ccccc2)nc2ccccc21 | i | i | i | i | i | . | . | . | . | . | .
O=C(NNC1=C(C(=O)C(F)(F)F)CCC1)c1cccc(O)c1 | i | i | i | i | i | . | . | . | . | . | .
CCN1CCCC1CNC(=O)c1cc2c(-c3cccc(OC)c3)nn(C)c2s1 (configuration not stated) | i | i | i | i | i | . | . | . | . | . | .
CCCN1CCC(N(CCc2ccccc2)Cc2ccccc2)CC1 | i | i | i | i | i | . | . | . | . | . | .
COc1ccc(-n2nc(C(=O)N(C)C)nc2-c2ccccc2)cc1 | i | i | i | i | i | . | . | . | . | . | .

Compound activity as filed in PubChem BioAssay.
